This note sets out measurements from ChEMBL document CHEMBL1131053, “Design, synthesis, and pharmacological evaluation of conformationally constrained analogues of N,N'-diaryl- and N-aryl-N-aralkylguanidines as potent inhibitors of neuronal Na+ channels” (J Med Chem, 1998).

Assay [1] is described as follows: In vitro inhibition of Calcium flux into brain synaptosomes. The format is functional, subcellular, Rattus norvegicus. In short, it runs like this:
(§1)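 45Ca2+ influx into brain synaptosomes depolarized by elevated K+, adapted from Nachsen and Blaustein. The rapid uptake component is measured, attributed to presynaptic neuronal (likely P-type) Ca2+ channels. Means of at least three determinations ± SEM unless otherwise indicated.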

For assay [2], the system named is Mus musculus. Briefly: Percent inhibition of convulsions in audiogenic DBA/2 mice at dose 20 mg/kg. Type of assay: functional. In short, it runs like this:
(§2)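 Audiogenic DBA/2 mice of either sex, 6.5–12 g, 20–23 days old. Drug or vehicle (0.3 M mannitol, 10 mL/kg) given ip 30 min before a 12 kHz, 120 dB pure tone for 45 s or until respiratory arrest. % inhibition = (MRS control − MRS treatment)/MRS control × 100.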

The target of assay [3] is T1, Sodium channel protein type 2 subunit alpha (Rattus norvegicus, UniProt P04775). The experiment in a line: (§3) In vitro inhibition of [14C]- guanidinium influx in Chinese hamster ovary (CHO) cells expressing rat brain sodium channel type IIA (CNaIIA-1). Type of assay: cell-based.
T1 sequence (P04775 whole entry): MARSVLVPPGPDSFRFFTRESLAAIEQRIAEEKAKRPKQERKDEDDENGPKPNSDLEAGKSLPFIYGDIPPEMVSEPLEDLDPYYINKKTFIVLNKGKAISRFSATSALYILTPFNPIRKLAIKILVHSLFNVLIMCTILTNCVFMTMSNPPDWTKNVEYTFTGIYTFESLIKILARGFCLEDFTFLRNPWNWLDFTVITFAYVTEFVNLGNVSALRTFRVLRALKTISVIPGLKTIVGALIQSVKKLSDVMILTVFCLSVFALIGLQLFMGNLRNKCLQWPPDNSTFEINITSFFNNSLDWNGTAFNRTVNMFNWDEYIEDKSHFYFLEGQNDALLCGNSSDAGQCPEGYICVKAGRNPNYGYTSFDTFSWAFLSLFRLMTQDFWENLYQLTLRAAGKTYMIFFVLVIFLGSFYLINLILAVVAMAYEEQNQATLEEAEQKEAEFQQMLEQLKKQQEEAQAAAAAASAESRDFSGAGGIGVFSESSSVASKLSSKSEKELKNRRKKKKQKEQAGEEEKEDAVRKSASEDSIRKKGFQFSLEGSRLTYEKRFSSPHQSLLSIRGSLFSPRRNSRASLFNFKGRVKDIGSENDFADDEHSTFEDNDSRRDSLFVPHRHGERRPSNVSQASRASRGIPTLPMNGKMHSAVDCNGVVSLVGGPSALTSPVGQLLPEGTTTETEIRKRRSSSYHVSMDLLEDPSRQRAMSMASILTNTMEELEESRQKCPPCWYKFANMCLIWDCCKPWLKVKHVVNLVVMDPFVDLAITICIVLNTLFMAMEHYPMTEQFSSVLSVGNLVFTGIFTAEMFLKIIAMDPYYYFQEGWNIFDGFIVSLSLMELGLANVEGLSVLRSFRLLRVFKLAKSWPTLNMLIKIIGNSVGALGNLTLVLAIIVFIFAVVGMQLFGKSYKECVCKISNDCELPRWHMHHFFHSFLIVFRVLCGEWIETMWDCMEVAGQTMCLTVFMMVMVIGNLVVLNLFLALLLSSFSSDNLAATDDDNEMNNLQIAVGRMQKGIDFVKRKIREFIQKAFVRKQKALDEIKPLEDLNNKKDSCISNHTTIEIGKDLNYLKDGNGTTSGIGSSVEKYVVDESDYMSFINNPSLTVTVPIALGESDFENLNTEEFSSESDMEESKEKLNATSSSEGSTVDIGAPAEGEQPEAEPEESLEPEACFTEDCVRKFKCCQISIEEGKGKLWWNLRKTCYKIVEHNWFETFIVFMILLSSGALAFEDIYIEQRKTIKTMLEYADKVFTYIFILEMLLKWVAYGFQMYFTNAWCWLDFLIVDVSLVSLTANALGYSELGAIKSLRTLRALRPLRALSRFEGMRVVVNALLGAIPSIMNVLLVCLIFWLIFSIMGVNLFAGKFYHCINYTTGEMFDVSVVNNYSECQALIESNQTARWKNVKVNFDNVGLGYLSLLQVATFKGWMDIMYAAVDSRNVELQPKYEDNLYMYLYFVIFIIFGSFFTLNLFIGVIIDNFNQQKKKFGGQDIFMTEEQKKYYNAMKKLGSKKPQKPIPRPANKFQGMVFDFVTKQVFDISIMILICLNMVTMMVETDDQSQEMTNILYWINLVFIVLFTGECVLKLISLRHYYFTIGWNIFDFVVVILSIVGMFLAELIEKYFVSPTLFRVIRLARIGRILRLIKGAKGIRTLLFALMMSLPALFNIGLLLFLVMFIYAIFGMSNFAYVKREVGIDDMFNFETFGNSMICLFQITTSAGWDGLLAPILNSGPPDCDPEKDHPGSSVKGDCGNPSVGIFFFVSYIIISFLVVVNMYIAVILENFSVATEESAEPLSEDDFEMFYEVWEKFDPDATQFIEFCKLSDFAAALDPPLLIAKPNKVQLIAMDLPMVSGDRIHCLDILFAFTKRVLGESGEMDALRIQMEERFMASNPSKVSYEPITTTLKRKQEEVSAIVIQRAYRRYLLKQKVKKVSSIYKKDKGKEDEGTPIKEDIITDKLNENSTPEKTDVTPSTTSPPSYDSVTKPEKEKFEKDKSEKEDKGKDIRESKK
The target in assay [4] is Glutamate NMDA receptor. Briefly: Displacement of [3H]-MK-801 binding to N-methyl-D-aspartate glutamate receptor of rat brain membranes. The format is cell membranes, Membrane. In short, it runs like this: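 Rat brain membrane suspension; inhibition of [3H]MK-801 binding at the NMDA receptor ion-channel site. IC50 taken from displacement curves, Ki reported. Means of at least three separate determinations ± SEM.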

Assay [5] concerns Mus musculus. The experiment in a line: Percent inhibition of convulsions in audiogenic DBA/2 mice at dose 10 mg/kg. Type of assay: functional. The procedure, abridged:
as §2

For assay [6], the target named is T1, Sodium channel protein type 2 subunit alpha. Described as §3. The format is functional, cell-based.
Assay [7] in a line: In vitro inhibition of Calcium flux into brain synaptosomes (Values are means of at least three separate determinations). Type of assay: functional, subcellular, Rattus norvegicus. In short, it runs like this: as §1
The subject of assay [8] is Mus musculus. Briefly: Percent inhibition of convulsions in audiogenic DBA/2 mice at dose 2 mg/kg. The format is functional. In short, it runs like this: as §2
The subject of assay [9] is Mus musculus. The experiment in a line: Percent inhibition of convulsions in audiogenic DBA/2 mice at dose 4 mg/kg. The format is functional. In short, it runs like this: as §2

In the case of `CCC(C)c1ccc(N(Cc2ccc(C(C)(C)C)cc2)C(=N)N)cc1` (configuration not stated), the IC50 worked out at 2.4 µM in assay [1] and 0.62 µM in assay [3]. Besides, in [2], the inhibition in vivo at 20 mg/kg turned out to be 81%. Affinity in [4] was put at a Ki of 3.69 µM. Moreover, in assay [5], at 10 mg/kg the inhibition in vivo was 44%.

In assay [3], `c1ccc(NC2=NCCN2c2ccccc2)cc1` showed an IC50 of more than 25 µM.

Regarding `COc1ccc(/N=C(\N)Nc2ccc3c4c(cccc24)CC3)c2ccccc12`, the concentration for half-maximal inhibition (IC50) is 1.64 µM in assay [6] and 2.7 µM in [7]. The compound also gave an inhibition in vivo at 20 mg/kg in [2] of 21%. The compound also returned an inhibition constant (Ki) in assay [4] of 2.49 µM.

`CCC(C)c1ccc(NC(=N)Nc2ccc(C(C)CC)cc2)cc1` (configuration not stated) gave an inhibition in vivo at 20 mg/kg in assay [2] of 69%. Moreover, in assay [4], the Ki came out at 4.33 µM.

In [3], `NC1=NCC(c2ccccc2)N1c1ccccc1` (configuration not stated) had an IC50 of more than 24 µM.

In turn, `NC1=Nc2ccccc2CN1c1ccccc1` displayed a concentration for half-maximal inhibition (IC50) in assay [3] of 9.95 µM.

In turn, `CCC(C)c1ccc(N2CCN(c3ccc(C(C)CC)cc3)C2=N)cc1` (configuration not stated) came in with an IC50 in assay [6] of 0.06 µM. In addition, the inhibition in vivo at 20 mg/kg in assay [2] turned out to be 58%. This compound also gave a Ki in assay [4] of 13.5 µM.

Consider `N=C(N)N(Cc1ccccc1)c1ccccc1`, for which half-maximal inhibition in assay [3] (IC50) required 53 µM.

Take `CCC(C)c1ccc(N2CCCN(c3ccc(C(C)CC)cc3)C2=N)cc1` (configuration not stated): the IC50 in assay [6] was 0.06 µM; in [7], 0.39 µM. Also, testing at 2 mg/kg in assay [8] gave an inhibition in vivo of 41%. This compound displayed an inhibition in vivo at 4 mg/kg in assay [9] of 75%. This compound also showed an inhibitory constant (Ki) in assay [4] of 35.1 µM. At 10 mg/kg the inhibition in vivo in assay [5] was 84%.

Consider `CC(C)c1ccc2c(c1)CCC(c1ccc(C(C)(C)C)cc1)N2C(=N)N` (configuration not stated), for which the results for the IC50 in assay [6] and in assay [7] were 0.46 µM and 0.9 µM, respectively. For the same compound, the inhibition in vivo at 20 mg/kg in assay [2] is 80%. The Ki in assay [4] was determined as 3.84 µM. This compound also yielded an inhibition in vivo at 10 mg/kg in assay [5] of 22%.

Compound `N=C1N(c2ccccc2)CCCN1c1ccccc1` returned a concentration for half-maximal inhibition (IC50) in assay [3] of more than 25 µM.

The compound `N/C1=N/c2ccc(cc2)OCCCCCOc2ccc(cc2)N1` returned an IC50 in assay [3] of 2.9 µM.

For `CCOc1ccc(NC(=N)Nc2ccc(OCC)cc2)cc1`, it took 3.28 µM to reach half-maximal inhibition in assay [3] (IC50).

Turning to `CCC(C)c1ccc(N(C)C(=N)N(C)c2ccc(C(C)CC)cc2)cc1` (configuration not stated), the IC50 was 1 µM in [6] and 2.5 µM in assay [7]. Testing at 20 mg/kg in [2] gave an inhibition in vivo of 43%. The Ki in assay [4] is 3.34 µM.

In assay [3], `N=C(N)N1Cc2ccccc2CCc2ccccc21` came in with an IC50 of 38 µM.

The compound `N=C(N)N1c2ccccc2CCC1c1ccccc1` (configuration not stated) had an IC50 in assay [3] of 17.5 µM.

As for `CCC(C)c1ccc(N2C(N)=NCC2c2ccc(C(C)C)cc2)cc1` (configuration not stated), the values for the 50% inhibitory concentration (IC50) in assay [1] and in assay [3] were 3.5 µM and 1.8 µM, respectively. 20 mg/kg produced 2% inhibition in vivo in assay [2]. In assay [4], this compound gave a Ki of 4.41 µM.

For the compound `N=C1N(c2ccccc2)CCN1c1ccccc1`, the IC50 in assay [3] amounted to 14.7 µM.

Consider `N=C(Nc1ccccc1)Nc1ccccc1`, for which, in assay [6], the IC50 was more than 14 µM.

With `Nc1nnc(-c2cccc(Cl)c2Cl)c(N)n1` [LAMOTRIGINE], testing at 10 mg/kg in assay [5] gave an inhibition in vivo of 71%.

`CN(c1nc2ccccc2s1)C1CCN(C[C@H](O)COc2ccc(F)c(F)c2)CC1` [LUBELUZOLE] registered an inhibition in vivo at 20 mg/kg in assay [2] of 66%. The same compound came in with a concentration for half-maximal inhibition (IC50) in [3] of 0.26 µM.
